Results reported in the EternaBench riboswitch data.

System: MS2 coat protein
Assay: apparent Kd, MS2 coat protein; higher = weaker binding; RNA-MaP array; FMN 200 µM where present
Procedure, shortened: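 Stalled E. coli RNA polymerase transcribed the designs on Illumina sequencing-chip clusters. SNAP-549-labelled MS2 coat protein was titrated from 0.7 or 1.5 nM, doubling to 3 µM, without and then with constant ligand, in 100 mM Tris-HCl pH 7.5, 80 mM KCl, 4 mM MgCl2, BSA, DTT, yeast tRNA and Tween-20. Per-cluster binding curves were fitted to green signal normalised to red-channel RNA signal and control-cluster median Fmax. The apparent Kd is the median of the filtered fits.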

[1] = designed as: ON switch for flavin mononucleotide, no ligand
[2] = ligand present: flavin mononucleotide, designed as: ON switch for flavin mononucleotide
[3] = designed as: OFF switch for flavin mononucleotide, no ligand
[4] = ligand present: flavin mononucleotide, designed as: OFF switch for flavin mononucleotide

Sequence	apparent Kd [1]	apparent Kd [2]	apparent Kd [3]	apparent Kd [4]
UCCACUGCUGAGAAGGGAUACGUCUGGGUCGCAUCAGGAUAUCGAUACAGUGCAGCAUGAGGACAUGAGGAUCACCCAUGUGUG	102 nM	49.6 nM	–	–
CGAUGAGGUGUGAGGAUAUCGUGUUCGAAAGAACGUGAGAAGGCACAUGAGGAUCACCCAUGUGAACCUUGUCG	–	–	16.9 nM	18.8 nM
GCUGGACAAGGAUAUACAUUCGUGCUUCGGCACGUAAGAUCACAUGAGGAUCACCCAUGUAGAAGGUGUCCAGC	–	–	67.8 nM	612 nM
GGAGAUACAUGAGGAUCACCCAUGUAGGAUAUCGGGUAUAUAUAUGGCGAAAGCCAUAUAUAUACCGAGAAGGGCGUACACACC	–	–	8.59 nM	8.11 nM
AAUUAUAGGUAGAAGGUACUGACUUAUGUGUUGUAAGGAUAUACCAAAUUAUUAGAUCUCAAGUUACAUGAGGAUCACCCAUGU	9.18 nM	7.97 nM	–	–
CAGCAAUGUAAGAAGGCUGCUCCGAUUAGGAGCAGAGGAUAUUACAUGAGGAUCACCCAUGUAUAAAAUAAUAGCUGAAAUAAU	–	–	6.37 nM	7.69 nM
ACAUGAGGAUCACCCAUGUUCACAUAGGAUAUUGAUUAUAUUGGUUUUAGAAUAGUAAUUAACCUCAAGAAGGAUGCCUGAUCU	12.5 nM	10.9 nM	–	–
GCACAAAGGUGACACCGUGUCGCUCAGGAUAUACGUGACGGCCCUCGCACAUGAGGAUCACCCAUGUAGAAGGGAGUUAAACGG	–	–	7.66 nM	14.9 nM
AUAAUUAUAUAUUUCACAAGAAUCAGAAGGCGUUACAUGAGGAUCACCCAUGUUUUGUAUAGUAACGAGGAUAUGAUAUGGAAA	–	–	15.2 nM	14 nM
UUGCCUCGGAACAUGAGGAUCACCCAUGUGCUGCGGGCAACGUAGGAUAUGAUGGUACGCUACCAUCAGAAGGAUGAUGGUACC	4.98 nM	5.29 nM	–	–
GAUGUUUGAGGAUAUACAUGAGGAUCACCCAUGUGUGUCCAUACGCGUGAGUCUUCGUGUAGAAGGCGGGCGUC	–	–	14.1 nM	15.5 nM
GUCAGCUCGUCAGGAUAUACAUGAUAGAUCGAUUAAUUAAUUAAUUUAACAUGAGGAUCACCCAUGUAGAAGGGACGAGCUGAU	–	–	109 nM	84.2 nM
CGAUAAUAUAGUUAUCCGUAGCGAACAUGAGGAUCACCCAUGUAGGAUAUGUUACUAAACUAGUAACAGAAGGACAUGAGUCUU	–	–	28.5 nM	178 nM
UUAUUAUAUGUAGGAUAUGCAUAUUGUUGUUAUGCAGAAGGACAUGAGGAUCACCCAUGUGUAUUAUUGUUAUAUAUUAUAUAU	–	–	21.5 nM	31.2 nM
GAAUUCGCAUGAGGAUAUGCACUCAUUUCAUGUGCAGAAGGUAUAUCAUUAGACAUGAGGAUCACCCAUGUAUUGGUCAAUAAC	17.8 nM	14.8 nM	–	–
GUUACAUGAGGAUCACCCAUGUAUGUGUGGGAGUAAGUGUCUUAGGAUAUCUAUUAUUUAAUGUAAGAGAAGGAAGAUUGUUGU	113 nM	124 nM	–	–
AACGGUGGGUAGGAUAUCCGGUUCUAGUUGCCAGGAGAAGGGCCCACAUGAGGAUCACCCAUGUGGGUGGGCUC	–	–	47.7 nM	26.1 nM
CGGCAAUGACGAGGAUAUAGACAUGAGGAUCACCCAUGUAACAGUAUUACAGGGCGUCUUCUCGGCUAGAAGGCGUUCUAUGCC	–	–	59.4 nM	62.6 nM
ACAUGAUAUGUAGGAUAUCACAUUAAUUGAUUAAUAAUUGAAUAUAGGAUUUGAGAAGGACAUUUACAUGAGGAUCACCCAUGU	–	–	17.6 nM	13.1 nM
ACACAUGAGGAUCACCCAUGUAGUAAUAGCUUCCGGACCUCACAGGAUAUAUGCAAGUUCGUUGCGUAGAAGGGUGAACUCUAA	89 nM	92.5 nM	–	–
UUGUGGGAGCAGGAUAUCUUAUUUUGGUUUUGUGGAGAAGGGCUGACAUGAGGAUCACCCAUGUGGUCCUAGAU	–	–	21.7 nM	36.5 nM
GGUGGAAGCACAGGAUAUGUUGAUUUUAUGGUGUUACAUGAGGAUCACCCAUGUCCGCGAUUCUAACAGAAGGGUGCAUGGAUG	543 nM	59.9 nM	–	–
UUGCGGUAGGAGAAGGACAGAGGCGGAAACACAUACAUGAGGAUCACCCAUGUAGGAUAUCCUACCUAACGCGGACUCCUCCAG	–	–	5.85 nM	6.43 nM
